Screening results deposited in PubChem BioAssay by Broad Institute.
SIRT5 block: blocks human SIRT5 desuccinylation of peptide; Q9NXA8; inhibition, % at 15 µM; actives 1.1% (n = 330,000); Purified SirT5, succinyl-peptide AMC, trypsin-coupled fluorescence; in the data active means inhibition above about 15%; inconclusive means no clear call, values can overlap the other calls
Target sequence (Q9NXA8 whole entry, looked up): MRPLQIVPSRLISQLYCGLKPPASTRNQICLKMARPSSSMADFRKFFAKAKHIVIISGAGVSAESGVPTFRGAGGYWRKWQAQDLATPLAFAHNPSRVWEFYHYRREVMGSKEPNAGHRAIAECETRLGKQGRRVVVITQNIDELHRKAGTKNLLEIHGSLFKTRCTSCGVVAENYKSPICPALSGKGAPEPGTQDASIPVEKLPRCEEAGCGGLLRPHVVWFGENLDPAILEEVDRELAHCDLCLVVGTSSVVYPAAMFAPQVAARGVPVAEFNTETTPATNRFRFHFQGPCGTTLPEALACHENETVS
CaV13 ICDI inh: Disruptors of the CACNA1D IQ motif to Ca2+-dependent inactivation inhibitor domain association, primary screening, Förster resonance energy transfer in intact living …; HEK cells, CFP/YFP FRET ICDI-IQ, plate reader, 10 min; percent FRET-ratio fall versus neutral wells; actives 0.098% (n = 340,000); inhibition, % at 12.3 µM; AID 743397;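 active means mean replicate inhibition of at least 30% and at least 1% of replicates passing that level; inconclusive means only one of the two criteria is met; inactive means neither criterion is met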
S100A4 MyoIIA: inhibitors of human S100A4 binding to myosin IIA peptide. P26447. S100A4/TAMRA-MyoIIA peptide fluorescence polarization. inhibition, % at 10.7 µM. actives 0.14% (n = 360,000);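 active means mean inhibition of at least 70% across replicates, with every replicate also reaching that level; inconclusive means mean inhibition reaches 70% but some replicates fall short; inactive means mean inhibition below 70%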
Target sequence (P26447 whole entry, looked up): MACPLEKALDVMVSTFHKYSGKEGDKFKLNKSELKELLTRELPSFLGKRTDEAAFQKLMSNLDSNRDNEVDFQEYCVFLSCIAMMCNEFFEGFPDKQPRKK
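Material: human S100A4 monomer with TAMRA-labelled myosin IIA peptide; buffer or medium: HEPES pH 7.2 with CaCl2, KCl, NaCl, DTT, Triton; compound dosing: one concentration per compound; schedule: 5 min incubation before reading; benchmarks: neutral control DMSO, positive control TFP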
AF4-AF9 inh: inhibitors of human MLL-AF4/AF9 interaction; P42568; AlphaScreen, biotin-AF4 peptide binding to FLAG-AF9; AID 651704; actives 0.47% (n = 350,000); inhibition, % at 10 µM;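 active means every replicate reaching a set inhibition limit, whatever the replicate mean, cut at about 25% in these data; inconclusive means mean inhibition reaches that limit but some replicates miss it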
DENV2 CPE rescue: inhibitors of DENV2 cytopathic effect. CPE inhibition, % at 9.99 µM. DENV2-infected cells, cytopathic effect rescue, plate reader. AID 651640. actives 1.7% (n = 350,000); in the data active means CPE inhibition above about 20%, passing the limit was not always enough; inconclusive means no clear call, values can overlap the other calls; tested in BHK-21 cells
Numbers stand for hits; n = inactive; u = inconclusive; x = not tested or not shown; ! = not active in a repeat. A selection: hits, their analogues and other compounds. The true share with any hit is near 2.7%.

SMILES	SIRT5 block	CaV13 ICDI inh	S100A4 MyoIIA	AF4-AF9 inh	DENV2 CPE rescue
CO[C@H]1CN(C)C(=O)c2cc(NC(=O)C3CCCC3)ccc2OC[C@H](C)NC[C@@H]1C	n	x	n	n	n
Cn1cnc(S(=O)(=O)N2C[C@H](O)COC[C@@H]3O[C@@H](CC(=O)NC4CCCC4)CC[C@H]32)c1	n	x	n	n	59
CCOc1ccc(C(C(=O)NCC2CCCO2)N(Cc2cccs2)C(=O)c2snc(C(N)=O)c2N)cc1 (configuration not stated)	25	n	n	n	u
CCOc1ccc2oc(C(=O)NCC(c3ccco3)N(C)C)c(C)c2c1 (configuration not stated)	n	x	n	n	n
C[C@@H]1CN([C@H](C)CO)C(=O)c2cc(NC(=O)CCCN(C)C)ccc2O[C@@H]1CN(C)C(=O)Nc1ccccc1	n	x	n	n	n
COCCNC(=O)C[C@@H]1CC[C@H]2[C@@H](COC[C@H](O)CN2C(=O)Nc2ccccc2OC)O1	n	x	n	n	n
C[C@@H]1CN([C@H](C)CO)C(=O)c2cc(NC(=O)CCC(F)(F)F)ccc2O[C@@H](C)CCCCO[C@H]1CN(C)C(=O)Cc1ccccc1	x	x	x	x	n
COc1ccc([Si](C)(C)[C@@H]2[C@@H](CC(=O)N3Cc4ccccc4C[C@H]3CO)O[C@]3(C(=O)N(C)c4c(Br)cc(C)cc43)[C@H]2C)cc1	n	x	n	n	21.3
COc1ccc2c3c(n(C)c2c1)[C@@H](CO)N(Cc1cccc(F)c1)CC31CN(C)C1	x	x	n	n	n
Cc1cccc(NCC(=O)N/N=C/c2cccc(Br)c2)c1	n	n	n	n	n
CC1=C/C(=C(/c2cc(C)c(O)c(Br)c2)c2ccccc2S(=O)(=O)O)C=C(Br)C1=O	n	n	n	46.8	n
C[C@H](CO)N1C[C@H](C)[C@H](CN(C)S(=O)(=O)c2ccc(C#N)cc2)Oc2ncc(C#Cc3ccc(C(F)(F)F)cc3)cc2C1=O	27	x	n	n	n
COc1cccc(C(=O)Oc2cc3c4c(c2)C(C)=CC(C)(C)N4C(=O)C3=O)c1	n	n	n	26.2	n
CCN(C[C@@H]1[C@@H](c2ccccc2)[C@H](CO)N1C(=O)C1CC1)C(=O)NC1CCCC1	32	x	n	n	n
C=CC(=O)Nc1ccc(N(C)c2ccnc(Nc3ccc(N4CCN(C)CC4)cc3)n2)cc1	n	n	n	60	n
C[C@H]1CN([C@@H](C)CO)C(=O)CCCn2cc(nn2)CO[C@@H]1CN(C)C	n	x	n	n	n
O=C(C[C@H]1CC[C@@H](NC(=O)Nc2cccc(F)c2)[C@@H](CO)O1)NCC1CCCCC1	n	x	n	n	n
O=C1Cc2cc(S(=O)(=O)N3CCCCC3)ccc2N1	n	n	n	n	n
Cc1noc(C)c1NC(=O)N(C)C[C@@H]1OCCCC[C@H](C)Oc2ccc(NC(=O)Nc3ccc(F)cc3)cc2C(=O)N([C@@H](C)CO)C[C@@H]1C	31	x	n	n	u
CC(C)NC(=O)N(C)C[C@H]1Oc2c(NS(C)(=O)=O)cccc2C(=O)N([C@H](C)CO)C[C@@H]1C	n	x	n	n	n
CCCCNC(=O)C(NC(=O)c1ccc2c(c1)OCO2)C(=O)c1ccccc1 (configuration not stated)	x	n	n	n	n
Cc1c(Br)c([N+](=O)[O-])nn1C(C)C(=O)N1CCc2ccccc2C1 (configuration not stated)	n	n	n	n	24
C[C@@H]1CN([C@H](C)CO)C(=O)c2cc(C3=CCCC3)cnc2O[C@@H]1CN(C)C(=O)Nc1ccccc1	n	x	n	n	34
COc1ccc(C(=O)NCC2CCN(C(=O)C(=O)c3cc4ccccc4o3)CC2)cc1	x	n	n	n	n
COc1ccc(NC(=O)N(C)C[C@H]2Oc3ccc(NS(C)(=O)=O)cc3CC(=O)N([C@H](C)CO)C[C@@H]2C)cc1	n	x	n	n	n
SMILES	SIRT5 block	CaV13 ICDI inh	S100A4 MyoIIA	AF4-AF9 inh	DENV2 CPE rescue
CCC(=O)c1cn(CC(=O)Nc2cccc(C)c2)c2ccccc12	n	n	n	n	69
Cc1ccc(S(=O)(=O)Nc2ccc3c(c2)CC(=O)N([C@H](C)CO)C[C@H](C)[C@@H](CN(C)C(=O)Nc2ccc(F)cc2)O3)cc1	n	x	n	n	n
CC(C)(C)S(=O)N1C[C@@H]2CC(=O)C(c3ccccc3)=C2[C@H]1CCO (some centres not stated)	n	n	n	n	n
CCC(C)Sc1cccc(-c2nc3ccc(C)cn3c2NC2CCCCC2)c1 (configuration not stated)	x	n	n	n	60!
C[C@@H]1CCCCO[C@@H](CN(C)CC2CCCCC2)[C@H](C)CN([C@@H](C)CO)C(=O)c2cc(N(C)C)ccc2O1	n	x	n	37	n
Cc1ccc(S(=O)(=O)Nc2ccc3c(c2)C(=O)N([C@@H](C)CO)C[C@@H](C)[C@@H](CN(C)S(=O)(=O)c2cn(C)cn2)OCCCC[C@@H](C)O3)cc1	n	x	133	n	n
CC(=O)N1CCCCN2[C@H](CO)[C@@H](c3ccc(C#Cc4ccccc4F)cc3)[C@@H]2C1	n	x	n	n	n
COc1ccc2c3c([nH]c2c1)[C@H](CO)N(C(=O)C1CCCC1)CC31CCN(C)CC1	n	x	n	n	n
C[C@@H]1CN([C@H](C)CO)C(=O)c2cc(NC(=O)CCC(F)(F)F)ccc2O[C@H]1CN(C)Cc1ccc(Oc2ccccc2)cc1	27	x	n	n	n
CCOC(=O)N1CCC(NC2CCCCCCC2)CC1	x	n	x	x	x
CCc1ccc(Nc2n[n+](-c3ccccc3)c(-c3c(Cl)cccc3Cl)s2)cc1	x	n	n	x	n
Cc1ccc(S(=O)(=O)Nc2ccc3c(c2)C(=O)N([C@H](C)CO)C[C@H](C)[C@H](CN(C)S(=O)(=O)c2c(C)noc2C)OCCCC[C@@H](C)O3)cc1	n	x	n	n	n
CCOc1ccccc1CNC(=O)c1cc2occc2n1C	n	n	183	n	n
COc1ccc(CN(C)C[C@H]2Oc3ccc(NS(=O)(=O)c4ccc(C)cc4)cc3C(=O)N([C@H](C)CO)C[C@H]2C)cc1	n	x	n	n	n
C[C@@H]1CN([C@H](C)CO)C(=O)c2cccc(NC(=O)c3ccc(-c4nccs4)cc3)c2O[C@@H]1CN(C)Cc1ccc(Oc2ccccc2)cc1	21	x	n	n	n
Cn1cnc(CCNC(=O)C[C@@H]2CC[C@@H]3[C@H](COC[C@@H](O)CN3C(=O)C3CC3)O2)c1	n	x	n	n	u
O=C(CCN1CCCCC1)N[C@H]1CC[C@@H](CCn2cc(-c3ccc(F)cc3)nn2)O[C@H]1CO	22.6	x	n	n	n
